Experimental data: ChEMBL document CHEMBL1153546, “Pharmacokinetics of telbivudine in subjects with various degrees of renal impairment” (Antimicrob Agents Chemother, 2007)

Tests used:
[1] = Oral bioavailability in human with normal renal function; type: ADME, organism-based; conditions: in vivo
HepG2 = test: Metabolic stability in human HepG2 cells assessed as Telbivudine triphosphate half life; type: ADME, cell-based
[2] = Elimination half life in patient with severe renal impairment at 200 mg, po administered as single dose; type: ADME, organism-based; conditions: human, in vivo, read-out: beta t1/2 (converted)
Procedure, shortened: (§1)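 Half-lives came from noncompartmental analysis of plasma LC-MS/MS concentrations over 48 h after a single oral dose. Terminal and initial-decline t1/2 were calculated as 0.693/k, with each rate constant derived by stripping and linear regression.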

[3] = Tmax in patient with mild renal impairment at 600 mg, po administered as single dose; type: ADME, organism-based; conditions: human, in vivo
Procedure, shortened: (§2)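 Single oral dose. Plasma was frozen at –20°C. Assay by validated HPLC-MS/MS (LLOQ 10 ng/ml, calibration 10–5,000 ng/ml, m/z 243.0→127.1). Tmax was read directly from the concentration-time data, with noncompartmental analysis.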

[4] = Elimination half life in human with normal renal function at 600 mg, po administered as single dose; type: ADME, organism-based; conditions: in vivo, read-out: beta t1/2 (converted); procedure, shortened: as §1
[5] = Tmax in patient with end-stage renal disease at 200 mg, po administered as two single doses within 2 hrs of after completion of dialysis separated by 1 week washout period; type: ADME, organism-based; conditions: human, in vivo; procedure, shortened: as §2
[6] = Cmax in patient with moderate renal impairment at 400 mg, po administered as single dose; type: ADME, organism-based; design: dose 400 mg, route oral; conditions: human, in vivo
Procedure, shortened: (§3)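 Plasma telbivudine after one oral dose, sampled predose through 48 h and quantified by validated LC-MS/MS (LLOQ 10 ng/ml, transition 243.0→127.1 m/z). Cmax was read directly from the observed concentration-time data.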

Hepatitis B virus = test: Antiviral activity against HBV in HBeAg-positive patient with chronic viral infection assessed as log reduction of serum viral DNA copies/ml at 60 mg/day after 6 to 12 weeks; type: functional
Homo sapiens = test: Dialytic clearance in patient with end-stage renal disease at 200 mg, po administered as single dose 2 hrs before dialysis; type: ADME, organism-based; conditions: in vivo
Procedure, shortened: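 Dose given 2 h before a 3.5–4 h hemodialysis session. Paired pre- and postdialyzer plasma samples were taken at start, mid and end of dialysis. CLHD = [(QA×CA) – (QV×CV)]/CA, where QA and QV are dialyzer inflow and outflow blood rates and CA and CV are the paired concentrations.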

[7] = AUC (0 to t) in patient with moderate renal impairment at 400 mg, po administered as single dose; type: ADME, organism-based; conditions: human, plasma
Procedure, shortened: (§4)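 Single oral telbivudine dose. Heparinized blood was drawn predose and up to 48 h postdose, with extra paired dialyzer samples for predialysis dosing. Plasma was stored at –20°C and assayed by validated HPLC-MS/MS (LLOQ 10 ng/ml, range 10–5,000 ng/ml). Noncompartmental analysis: AUC0-t by linear trapezoidal rule to last measurable concentration; AUC0-∞ = AUC0-t + Ct/kel.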

[8] = Tmax in patient with moderate renal impairment at 400 mg, po administered as single dose; type: ADME, organism-based; conditions: human, in vivo; procedure, shortened: as §2
[9] = Plasma clearance in patient with end-stage renal disease at 200 mg, po administered as two single doses within 2 hrs of after completion of dialysis separated by 1 week washout period; type: ADME, organism-based; conditions: human
Procedure, shortened: (§5)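 Apparent total oral plasma clearance (CL/F) = dose/AUC0-∞. AUC was obtained noncompartmentally from plasma LC-MS/MS concentrations sampled up to 48 h after a single oral dose.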

[10] = Terminal half life in healthy human at 200 to 800 mg/day administered as single dose; type: ADME, organism-based; conditions: in vivo, read-out: beta t1/2 (converted)
[11] = AUC (0 to infinity) in patient with severe renal impairment at 200 mg, po administered as single dose; type: ADME, organism-based; design: dose 200 mg, route oral, time infinity; conditions: human, plasma; procedure, shortened: as §4
[12] = Plasma clearance in patient with end-stage renal disease at 200 mg, po administered as two single doses 2 hrs before dialysis separated by 1 week washout period; type: ADME, organism-based; conditions: human; procedure, shortened: as §5
[13] = AUC (0 to t) in human with normal renal function at 600 mg, po administered as single dose; type: ADME, organism-based; conditions: plasma; procedure, shortened: as §4
[14] = Initial decline half life in patient with severe renal impairment at 200 mg, po administered as single dose; type: ADME, organism-based; conditions: human, in vivo, read-out: alphat1/2 (converted); procedure, shortened: as §1
[15] = AUC (0 to t) in patient with severe renal impairment at 200 mg, po administered as single dose; type: ADME, organism-based; conditions: human, plasma; procedure, shortened: as §4
[16] = Plasma clearance in human with normal renal function; type: ADME, organism-based
[17] = Elimination half life in patient with mild renal impairment at 600 mg, po administered as single dose; type: ADME, organism-based; conditions: human, in vivo, read-out: beta t1/2 (converted); procedure, shortened: as §1
[18] = Initial decline half life in patient with moderate renal impairment at 400 mg, po administered as single dose; type: ADME, organism-based; conditions: human, in vivo, read-out: alphat1/2 (converted); procedure, shortened: as §1
[19] = Tmax in human with normal renal function at 600 mg, po administered as single dose; type: ADME, organism-based; conditions: in vivo; procedure, shortened: as §2
[20] = Tmax in patient with end-stage renal disease at 200 mg, po administered as two single doses 2 hrs before dialysis separated by 1 week washout period; type: ADME, organism-based; conditions: human, in vivo
Procedure, shortened: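 ESRD subjects dosed orally before dialysis, with a 3.5–4 h hemodialysis session starting 2 h post-dose. Blood was drawn predose and at 0.5, 0.75, 1, 2, 3.75–4, 5.5–6, 8, 12, 16, 20, 24, 28, 32, 36 and 48 h. Paired pre/postdialyzer samples were taken at the dialysis time points. Plasma telbivudine by HPLC-MS/MS. Tmax taken directly from the observed data.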

[21] = Cmax in patient with end-stage renal disease at 200 mg, po administered as two single doses 2 hrs before dialysis separated by 1 week washout period; type: ADME, organism-based; design: dose 200 mg, route oral; conditions: human, in vivo; procedure, shortened: as §3
[22] = Renal clearance in patient with severe renal impairment at 200 mg, po administered as single dose; type: ADME, organism-based, Kidney; conditions: human, in vivo, read-out: CL_renal (converted)
Procedure, shortened: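 Single oral dose. Urine was collected at –2–0 h and over 0–4, 4–8, 8–12, 12–24 and 24–48 h; plasma was sampled over 48 h. Both matrices were assayed by HPLC-MS/MS (urine LLOQ 30 ng/ml, plasma LLOQ 10 ng/ml). Renal clearance = cumulative urinary unchanged drug (Au0-t) / AUC0-t, with AUC by the linear trapezoidal rule.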

[23] = AUC (0 to t) in patient with mild renal impairment at 600 mg, po administered as single dose; type: ADME, organism-based; conditions: human, plasma; procedure, shortened: as §4
[24] = AUC (0 to infinity) in patient with end-stage renal disease at 200 mg, po administered as two single doses within 2 hrs of after completion of dialysis separated by 1 week washout period; type: ADME, organism-based; design: dose 200 mg, time infinity, route oral; conditions: human, plasma; procedure, shortened: as §4
[25] = Elimination half life in patient with end-stage renal disease at 200 mg, po administered as two single doses 2 hrs before dialysis separated by 1 week washout period; type: ADME, organism-based; conditions: human, in vivo, read-out: beta t1/2 (converted); procedure, shortened: as §1
[26] = Plasma clearance in patient with mild renal impairment at 600 mg, po administered as single dose; type: ADME, organism-based; conditions: human; procedure, shortened: as §5

Cc1cn([C@@H]2C[C@@H](O)[C@H](CO)O2)c(=O)[nH]c1=O [TELBIVUDINE]
bioavailability [1]: 52%
t1/2 (HepG2): 15 h
half-life [2]: 32.9 h
Tmax [3]: 4 h
half-life [4]: 20.5 h
Tmax [5]: 3.5 h
Cmax [6]: 2800 ng/mL
Activity (Hepatitis B virus): 6 mL⁻¹
CL (Homo sapiens): 13.3 L/h
AUC(0-t) [7]: 30100 ng·h/mL
Tmax [8]: 4 h
CL/F [9]: 60 mL/min
half-life [10]: 40 h
AUC(0-inf) [11]: 32500 ng·h/mL
CL/F [12]: 81.7 mL/min
AUC(0-t) [13]: 26500 ng·h/mL
half-life [14]: 4.5 h
AUC(0-t) [15]: 25300 ng·h/mL
clearance [16]: 200 mL/min
half-life [17]: 26.7 h
half-life [18]: 3.82 h
Tmax [19]: 4 h
Tmax [20]: 8 h
Cmax [21]: 1200 ng/mL
CL renal [22]: 11.7 mL/min
AUC(0-t) [23]: 29200 ng·h/mL
AUC(0-inf) [24]: 67400 ng·h/mL
half-life [25]: 35.2 h
CL/F [26]: 345 mL/min
